Test [1] in a line: (§1) Selectivity index was determined. Type of test: functional. In a few lines: (§2)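 Selectivity was calculated as the mean EC50 for FM3A cells divided by the mean EC50 for P. falciparum FCR-3.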
For test [2], the system named is Plasmodium falciparum. Description: In vitro antimalarial activity against Plasmodium falciparum. Type of test: functional, organism-based. Put shortly:
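Tested against chloroquine-sensitive P. falciparum FCR-3 strain in culture. EC50 was determined by a previously reported protocol.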

In test [3] the test system is FM3A. Description: Compound was tested in vitro cytotoxicity against FM3A cell. The class given is functional, cell-based. As to conditions: Mus musculus. Put shortly:
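Cytotoxicity control used mouse mammary tumor FM3A cells in culture. The 50% inhibitory concentration (EC50) was determined by a previously reported protocol.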

Test [4] has as its system Mus musculus. Description: Compound was tested in vitro Antimalarial activity against Plasmodium berghei in infected mice (Mus musculus) administered per orally. The class given is functional. As to conditions: po. Put shortly:
(§3)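 Mice infected with P. berghei NK 65 strain, in groups of five, were dosed once daily on days 0–3 with a range of concentrations in olive oil. Dosing was intraperitoneal or oral.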

Test [5] relates to Mus musculus. Description: Compound was tested in vitro Antimalarial activity against Plasmodium berghei in infected mice (Mus musculus) administered intraperitoneally. Type of test: functional. As to conditions: ip. In a few lines:
as §3

For test [6], the system named is Plasmodium falciparum. Description: In vitro antimalarial activity against […]. Type of test: functional, organism-based.
Test [7] in a line: as §1. The class given is functional. In a few lines:
as §2
The source holds these as a separate data set.

SMILES strings stand for the structures.

A word on the EC50: it is the concentration giving half of the maximal effect. A higher EC50 goes with a less potent agent. One may read the ED50 as the midpoint of the dose-response relation.

In the case of `Fc1ccc(C2OOC3C4CCC(C4)C3(c3ccccc3)OO2)cc1` (stereo unspecified), the Selectivity in test [1] was 11. Moreover, the results for the EC50 in test [2] and in test [3] were 1 µM and 11 µM, respectively.

`CC1(C2OOC3C4CCC(C4)C3(c3ccccc3)OO2)CCCC1` (stereo unspecified): the Selectivity in test [1] worked out at 45. Further, the EC50 was 0.13 µM in test [2] and 5.9 µM in test [3].

For `C[C@@H]1CC[C@H]2[C@@H](C)C(=O)O[C@@H]3O[C@@]4(C)CC[C@@H]1[C@]32OO4` [ARTEMISININ], the Selectivity in test [1] is 1000. In test [4], this compound had an ED50 of 32 mg/kg and an ED90 of 89 mg/kg. Moreover, in test [5], the ED50 is 5.4 mg/kg and the ED90 is 13 mg/kg.

In test [1], `c1ccc(C23OOC4(CCCCC4)OOC2C2CCC3C2)cc1` (stereo unspecified) [TETRACYCLOALKANES] gave a Selectivity of 24. The EC50 was found to be 0.45 µM in test [2] and 11 µM in test [3].

In turn, `CC1(CI)CCOC2(c3ccccc3)C3CCC(C3)C2OO1` (stereo unspecified) came in with a Selectivity in test [1] of 3000. Further, the EC50 in test [2] stood at 0.005 µM; in test [3] it was 15 µM.

`c1ccc(C23OOC(C4CCCCC4)OOC2C2CCC3C2)cc1` (stereo unspecified) displayed a Selectivity in test [1] of 52. In addition, in test [5], the ED50 worked out at 70 mg/kg and the ED90 is greater than 100 mg/kg. For the same compound, a half-maximal response in test [6] (EC50) required 0.21 µM.

As to `c1ccc(C23OOCCCOOC2C2CCC3C2)cc1` (stereo unspecified), the ED50 in test [4] is greater than 100 mg/kg; in test [5], 13 mg/kg. Further, the values for the EC50 in test [2], in test [7] and in test [3] were 0.19 µM, 237 µM and 45 µM, respectively. In test [5], this compound registered an ED90 of 50 mg/kg.

Compound `CC1(CI)COC2(c3ccccc3)C3CCC(C3)C2OO1` (stereo unspecified) showed a Selectivity in test [1] of 11. In addition, the results for the EC50 in test [2] and in test [3] were 1 µM and 11 µM, respectively.

Consider `CC1(CI)CCOOC2(c3ccccc3)C3CCC(C3)C2OO1` (stereo unspecified), for which the Selectivity in test [1] worked out at 73. Also, the figures for the EC50 in test [2] and in test [3] were 0.15 µM and 11 µM, respectively.

Consider `c1ccc(C2OOC3C4CCC(C4)C3(c3ccccc3)OO2)cc1` (stereo unspecified), for which the Selectivity in test [1] is 9. Further, the results for the EC50 in test [2] and in test [3] were 1.5 µM and 13 µM, respectively.

Source of the values: ChEMBL document CHEMBL1144928, “Antimalarial activity of novel 1,2,5,6-tetraoxacycloalkanes and 1,2,5-trioxacycloalkanes” (J Med Chem, 2003).
